These results are taken from ChEMBL document CHEMBL1134387, “Synthesis and biodistribution of a new oxo-technetium-99m bis(aminothiol) complex as a potential melanoma tracer” (J Med Chem, 2001).

Structures are written as SMILES.

What all share (assay type): ADME, organism-based
For series [1], the system named is Mus musculus. Description: Tumor to blood radioactivity ratio was determined in mice at 6 hr after (iv) administration in presence of [125I]-BZA. Particulars: tumour.
Series [2] concerns Mus musculus. The series is described as follows: Biodistribution in tumor was determined at 6 hr in mice bearing C57B16 murine melanoma after (i.v.) administration. As to conditions: in vivo, iv. The method, boiled down:
(§1)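 C57 mice carrying B16 melanotic melanoma, implanted s.c. as 5×10^5 viable cells. Tumours were palpable after 10 days. Mice received 0.74 MBq of the 99mTc-labeled complex by tail-vein injection. Groups of n = 3 were killed by exsanguination at each time point. Weighed tissue aliquots were gamma-counted immediately and expressed as decay-corrected %ID/g, mean ± sem.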

The test system of series [3] is Mus musculus. Description: Tumor to blood radioactivity ratio was determined in mice at 24 hr after (iv) administration in presence of [125I]-BZA. Particulars: tumour.
Series [4] concerns Mus musculus. Description: Tumor to lung radioactivity ratio was determined in mice at 6 hr after (iv) administration in presence of [125I]-BZA. Particulars: in vivo.
Series [5] concerns Mus musculus. Description: Tumor to liver radioactivity ratio was determined in mice at 3h after (iv) administration in presence of [125I]-BZA. Particulars: in vivo.
Series [6] has as its system Mus musculus. Description: Tumor to liver radioactivity ratio was determined in mice at 24 hr after (iv) administration in presence of [125I]-BZA. As to conditions: in vivo.
Series [7] relates to Mus musculus. The series is described as follows: Tumor to liver radioactivity ratio was determined in mice at 6 hr after (iv) administration in presence of [125I]-BZA. Particulars: in vivo.
For series [8], the system named is Mus musculus. The series is described as follows: Tumor to blood radioactivity ratio was determined in mice at 3h after (iv) administration in presence of [125I]-BZA. As to conditions: tumour.
In series [9] the test system is Mus musculus. Description: Tumor to lung radioactivity ratio was determined in mice at 24 hr after (iv) administration in presence of [125I]-BZA. As to conditions: in vivo.
Series [10] concerns Mus musculus. Description: Biodistribution in tumor was determined at 3h in mice bearing C57B16 murine melanoma after (i.v.) administration. As to conditions: in vivo, iv. The method, boiled down:
as §1

Series [11] has as its system Mus musculus. Description: Tumor to liver radioactivity ratio was determined in mice at 1 hr after (iv) administration in presence of [125I]-BZA. Particulars: in vivo.
In series [12] the test system is Mus musculus. Description: Tumor to lung radioactivity ratio was determined in mice at 1 hr after (iv) administration in presence of [125I]-BZA. Particulars: in vivo.
Series [13] relates to Mus musculus. Description: Tumor to blood radioactivity ratio was determined in mice at 1 hr after (iv) administration in presence of [125I]-BZA. As to conditions: tumour.
For series [14], the system named is Mus musculus. The series is described as follows: Biodistribution in tumor was determined at 24 hr in mice bearing C57B16 murine melanoma after (i.v.) administration. As to conditions: in vivo, iv. The method, boiled down: as §1
For series [15], the system named is Mus musculus. The series is described as follows: Biodistribution in tumor was determined at 1 hr in mice bearing C57B16 murine melanoma after (i.v.) administration. Particulars: in vivo, iv. The method, boiled down: as §1
Series [16] concerns Mus musculus. Description: Tumor to lung radioactivity ratio was determined in mice at 3h after (iv) administration in presence of [125I]-BZA. As to conditions: in vivo.

As for `CCN(CC)CCNC(=O)c1ccc([125I])cc1`, the Ratio came out at 17.58 in the series with Mus musculus [1]; 37.33 in the series with Mus musculus [3]; 2.13 in the series with Mus musculus [4]; 1.1 in the series with Mus musculus [5]; 4.94 in the series on Mus musculus [6]; 3.83 in the series on Mus musculus [7]. Further, the Ratio with Mus musculus [8] came out at 7.79; in the series with Mus musculus [9], 15.82; with Mus musculus [11] it was 1.12; in the series on Mus musculus [12] it was 0.62; in the series on Mus musculus [13], 6.55; with Mus musculus [16], 0.69. Further, the ID/g worked out at 3.53% in the series on Mus musculus [2], 3.85% in the series on Mus musculus [10], 0.79% with Mus musculus [14] and 6.75% in the series on Mus musculus [15].
